Assay results: ChEMBL document CHEMBL1122441, “Structure-activity relationships of synthetic antibiotic analogues of anisomycin” (1983)
In brackets after ≈: the same amount, converted by molar mass.

Assays:
[1] = test system: Entamoeba histolytica; assay: Antiprotozoal activity measured as the conc for 100% inhibition of Entamoeba histolytica; type: functional, organism-based
In short: (§1)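 E. histolytica (J 190) grown 48 h at 37 °C in modified Boeck Drbohlav medium, pooled; 0.6 × 10^6 organisms inoculated into 10 mL medium with drug at 32 to 0.06 µg/mL, incubated 48 h.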

[2] = test system: Tritrichomonas suis; assay: Antiprotozoal activity measured as the conc for 100% inhibition of Trichomonas foetus; type: functional, organism-based
In short: (§2)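 Protozoa grown 48 h (T. vaginalis in TYM 721, T. foetus in TYM 359, E. histolytica J 190 in modified Boeck Drbohlav medium, 37 °C) and pooled; 0.6 × 10^6 organisms into 10-mL tubes with drug 32 to 0.06 µg/mL, 48 h; inhibition scored microscopically against untreated controls as 100, >95, 95-25 or <25%.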

[3] = test system: Tritrichomonas suis; assay: Antiprotozoal activity measured as the conc for 95-[…]% inhibition of Trichomonas foetus; type: functional, organism-based
[4] = test system: Tritrichomonas suis; assay: Antiprotozoal activity measured as the conc for <[…]% inhibition of Trichomonas foetus; type: functional, organism-based
[5] = test system: Tritrichomonas suis; assay: Antiprotozoal activity measured as the conc for >95% inhibition of Trichomonas foetus; type: functional, organism-based; in short: as §2
[6] = test system: Trichomonas vaginalis; assay: Antiprotozoal activity measured as the conc for 100% inhibition of Trichomonas vaginalis; type: functional, organism-based; in short: as §2
[7] = test system: Trichomonas vaginalis; assay: Antiprotozoal activity measured as the conc for 95-[…]% inhibition of Trichomonas vaginalis; type: functional, organism-based
[8] = test system: Trichomonas vaginalis; assay: Antiprotozoal activity measured as the conc for >95% inhibition of Trichomonas vaginalis; type: functional, organism-based; in short: as §2
[9] = test system: Candida albicans; assay: Antifungal activity against Candida albicans, activity expressed as […] inhibitory zone (mm, diameter); QA is questionable activity; type: functional, organism-based
In short: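 Agar diffusion on Sabouraud's dextrose agar seeded with 24-h yeast culture at 1:100 in agar; paper disks loaded with 0.05 mg drug (stock 1 mg/mL in Me2SO-EtOH 1:9). Incubated at 37 °C for 48 h; inhibition zone diameter measured in mm.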

[10] = test system: Entamoeba histolytica; assay: Antiprotozoal activity measured as the conc for >95% inhibition of Entamoeba histolytica; type: functional, organism-based; in short: as §1
[11] = test system: Actinomyces israelii; assay: Antibacterial activity against Actinomyces israelii, activity expressed as inhibitory zone (mm, diameter); type: functional
In short: (§3)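 Agar diffusion: disks loaded with 0.05 mg drug (stock 1 mg/mL in Me2SO-EtOH 1:9) on brain-heart infusion agar seeded 1:100 with 48-h anaerobe culture grown in thioglycolate broth; incubated anaerobically at 37 °C for 24 h; zone diameter measured in mm.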

[12] = test system: Bacteroides fragilis; assay: Antibacterial activity against Bacteroides fragilis, activity expressed as […] inhibitory zone (mm, diameter); type: functional
In short: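 Agar diffusion vs B. fragilis grown in thioglycolate broth: 0.05 mg drug per paper disk (stock 1 mg/mL, Me2SO-EtOH 1:9), brain-heart infusion agar seeded with 48-h culture at 1:100, anaerobic 37 °C, 24 h; zone diameter in mm.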

[13] = test system: Clostridium novyi; assay: Antibacterial activity against Clostridium novyi, activity expressed as inhibitory zone (mm, diameter); type: functional; in short: as §3
[14] = test system: Candida albicans; assay: Antifungal activity against Candida albicans, activity expressed as […] inhibitory zone (mm, diameter); type: functional
In short: (§4)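 Yeast grown in Sabouraud's dextrose broth, 24-h culture seeded 1:100 into agar; paper disks carrying 0.05 mg drug (from 1 mg/mL stock in Me2SO-EtOH 1:9); 37 °C, read after 48 h as zone diameter (mm).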

[15] = test system: Candida albicans; assay: Antifungal activity against Candida albicans, activity expressed as minimum inhibitory concentration ([…]); type: functional
[16] = test system: Epidermophyton floccosum; assay: Antifungal activity against Epidermophyton floccosum, activity expressed as inhibitory zone (mm, diameter); type: functional
In short: (§5)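 Dermatophytes grown in Sabouraud's dextrose broth, 4-5 day cultures seeded 1:100 into agar; disks with 0.05 mg drug (1 mg/mL stock, Me2SO-EtOH 1:9); grown and tested at 28 °C, zone diameter (mm) read after 48 h.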

[17] = test system: Entamoeba histolytica; assay: Antiprotozoal activity measured as the conc for <[…]% inhibition of Entamoeba histolytica; type: functional, organism-based
[18] = test system: Cutibacterium acnes; assay: Antibacterial activity against Propionibacterium acnes, activity expressed as inhibitory zone (mm, diameter); type: functional; in short: as §3
[19] = test system: Saccharomyces cerevisiae; assay: Antifungal activity against Saccharomyces cerevisiae, activity expressed as inhibitory zone (mm, diameter); type: functional; in short: as §4
[20] = test system: Saccharomyces cerevisiae; assay: Antifungal activity against Saccharomyces cerevisiae, activity expressed as minimum inhibitory concentration ([…]).; type: functional
[21] = test system: Streptococcus pyogenes; assay: Antibacterial activity against Streptococcus pyogenes C, activity expressed as inhibitory zone (mm, diameter); type: functional; in short: as §3
[22] = test system: Trichomonas vaginalis; assay: Antiprotozoal activity measured as the conc for <[…]% inhibition of Trichomonas vaginalis; type: functional, organism-based
[23] = test system: Trichophyton benhamiae; assay: Antifungal activity against Trichophyton mentagrophytes, activity expressed as inhibitory zone (mm, diameter); type: functional, Arthroderma benhamiae; in short: as §5
[24] = test system: Trichophyton benhamiae; assay: Antifungal activity against Trichophyton mentagrophytes, activity expressed as minimum inhibitory concentration ([…]).; type: functional, Arthroderma benhamiae
[25] = test system: Epidermophyton floccosum; assay: Antifungal activity against Epidermophyton floccosum, activity expressed as minimum inhibitory concentration ([…]); type: functional
[26] = test system: Epidermophyton floccosum; assay: Antifungal activity against Epidermophyton floccosum, activity expressed as minimum inhibitory concentration (ug/mL); type: functional
[27] = test system: Saccharomyces cerevisiae; assay: Antifungal activity against Saccharomyces cerevisiae, activity expressed as inhibitory zone (mm, diameter); QA is questionable activity; type: functional, organism-based; in short: as §4
[28] = test system: Saccharomyces cerevisiae; assay: Antifungal activity against Saccharomyces cerevisiae, activity expressed as minimum inhibitory concentration (ug/mL).; type: functional
[29] = test system: Trichophyton benhamiae; assay: Antifungal activity against Trichophyton mentagrophytes, activity expressed as minimum inhibitory concentration (ug/mL).; type: functional, Arthroderma benhamiae
[30] = test system: Candida albicans; assay: Antifungal activity against Candida albicans, activity expressed as minimum inhibitory concentration (ug/mL); type: functional
In short: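 Tube dilution in Sabouraud's dextrose broth (ca. 3 mL/tube) at 37 °C; inoculum from 24-h yeast culture, 1:1000 in saline. Drug dissolved in Me2SO-EtOH (1:9), stock 3.2 mg/mL; twofold serial dilutions 32 to 0.06 µg/mL. Read after 48 h; MIC = lowest concentration with no visible growth.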

[31] = test system: Entamoeba histolytica; assay: Antiprotozoal activity measured as the conc for <[…]% inhibition of Entamoeba histolytica,; type: functional, organism-based
[32] = test system: Entamoeba histolytica; assay: Antiprotozoal activity measured as the conc for >95% inhibition of Entamoeba histolytica,; type: functional, organism-based; in short: as §2
[33] = test system: Entamoeba histolytica; assay: Antiprotozoal activity measured as the conc for 100% inhibition of Entamoeba histolytica,; type: functional, organism-based; in short: as §2
[34] = test system: Entamoeba histolytica; assay: Antiprotozoal activity measured as the conc for 95-[…]% inhibition of Entamoeba histolytica; type: functional, organism-based
[35] = test system: Cutibacterium acnes; assay: Antibacterial activity against Propionibacterium acnes, activity expressed as inhibitory zone (mm, diameter); QA is questionable activity; type: functional, organism-based; in short: as §3
[36] = test system: Tritrichomonas suis; assay: Antiprotozoal activity measured as the conc for < […]% inhibition of Trichomonas foetus; type: functional, organism-based
[37] = test system: Trichomonas vaginalis; assay: Antiprotozoal activity measured as the conc for<[…]% inhibition of Trichomonas vaginalis; type: functional, organism-based
[38] = Epidermophyton floccosum, read-out: MIC
[39] = Saccharomyces cerevisiae, read-out: MIC
[40] = Trichophyton benhamiae, read-out: MIC
[41] = Candida albicans, read-out: MIC

COc1ccc(C[C@H]2NC[C@H](O)[C@H]2OC(C)=O)cc1
Concentration [1]: 2 µg/mL | Concentration [2]: 4 µg/mL | Concentration [3]: 0.5 µg/mL | Concentration [4]: 0.25 µg/mL | Concentration [5]: 1 µg/mL | Concentration [6]: 2 µg/mL | Concentration [7]: 0.25 µg/mL | Concentration [8]: 0.5 µg/mL | Inhibitory zone [9]: Questionable activity | Concentration [10]: 1 µg/mL

COc1ccc(C(C)[C@H]2NC[C@H](O)[C@H]2OC(C)=O)cc1 (stereo partly drawn)
Inhibitory zone [11]: 0 mm | Inhibitory zone [12]: 24 mm | Inhibitory zone [13]: 8 mm | Inhibitory zone [14]: 0 mm | MIC [15]: > 32 µg/mL | Inhibitory zone [16]: 0 mm | Concentration [17]: 32 µg/mL | Inhibitory zone [18]: 0 mm | Inhibitory zone [19]: 0 mm | MIC [20]: > 32 µg/mL | Concentration [4]: 32 µg/mL | Inhibitory zone [21]: 0 mm | Concentration [22]: 32 µg/mL | Inhibitory zone [23]: 0 mm | MIC [24]: > 32 µg/mL | MIC [25]: > 32 µg/mL

CC(=O)O[C@@H]1[C@@H](O)CN[C@@H]1Cc1ccccc1
Inhibitory zone [11]: 0 mm | Inhibitory zone [12]: 0 mm | Inhibitory zone [13]: 0 mm | Inhibitory zone [14]: 0 mm | Inhibitory zone [16]: 8 mm | MIC [26, 38]: 32 µg/mL (≈ 136 µM) | Concentration [1]: 16 µg/mL | Inhibitory zone [18]: 0 mm | QA [27]: questionable activity | MIC [28, 39]: 2 µg/mL (≈ 8.5 µM) | Concentration [2]: 32 µg/mL | Concentration [3]: 4 µg/mL | Concentration [4]: 2 µg/mL | Concentration [5]: 16 µg/mL | Inhibitory zone [21]: 0 mm | Concentration [6]: 8 µg/mL | Concentration [7]: 2 µg/mL | Concentration [8]: 4 µg/mL | Inhibitory zone [23]: 10 mm | MIC [29, 40]: 16 µg/mL (≈ 68 µM) | MIC [30, 41]: 32 µg/mL (≈ 136 µM) | Concentration [10]: 2 µg/mL

Clc1ccccc1C(c1ccccc1)(c1ccccc1)n1ccnc1 [CLOTRIMAZOLE]
Concentration [31]: 4 µg/mL | Concentration [32]: 16 µg/mL | MIC [26]: 0.06 µg/mL (≈ 0.174 µM) | Concentration [33]: 32 µg/mL | Concentration [34]: 8 µg/mL | MIC [28]: 0.06 µg/mL (≈ 0.174 µM) | Concentration [6]: 32 µg/mL | Concentration [7]: 8 µg/mL | Concentration [22]: 4 µg/mL | MIC [29]: 0.06 µg/mL (≈ 0.174 µM) | MIC [30]: 4 µg/mL (≈ 11.6 µM)

COc1ccccc1C[C@H]1NC[C@H](O)[C@H]1OC(C)=O
Inhibitory zone [11]: 0 mm | Inhibitory zone [12]: 0 mm | Inhibitory zone [13]: 13 mm | Inhibitory zone [14]: 0 mm | MIC [15]: > 32 µg/mL | Inhibitory zone [16]: 0 mm | Inhibitory zone [35]: Questionable activity | Inhibitory zone [19]: 0 mm | MIC [20]: > 32 µg/mL | Concentration [36]: 32 µg/mL | Inhibitory zone [21]: 0 mm | Concentration [22]: 32 µg/mL | Concentration [37]: 32 µg/mL | Inhibitory zone [23]: 0 mm | MIC [24]: > 32 µg/mL | MIC [25]: > 32 µg/mL

COc1ccc(C[C@H]2NC[C@H](O)[C@H]2OC(C)=O)cc1 (racemic) [ANISOMYCIN]
Inhibitory zone [11]: 0 mm | Inhibitory zone [12]: 0 mm | Inhibitory zone [13]: 0 mm | Inhibitory zone [14]: 0 mm | Inhibitory zone [16]: 8 mm | MIC [26, 38]: 32 µg/mL (≈ 121 µM) | Inhibitory zone [18]: 0 mm | Inhibitory zone [19]: 10 mm | MIC [28, 39]: 0.5 µg/mL (≈ 1.88 µM) | Inhibitory zone [21]: 0 mm | Inhibitory zone [23]: 10 mm | MIC [29, 40]: 4 µg/mL (≈ 15.1 µM) | MIC [30, 41]: 8 µg/mL (≈ 30.2 µM)
